The values below come from ChEMBL document CHEMBL1130380, “Studies on selection blockers. 5. Design, synthesis, and biological profile of sialyl Lewis x mimetics based on modified serine-glutamic acid dipeptides” (J Med Chem, 1997).

Assay [1] concerns the target T1, L-selectin (Mus musculus, UniProt P18337).
T1 sequence (P18337 whole entry): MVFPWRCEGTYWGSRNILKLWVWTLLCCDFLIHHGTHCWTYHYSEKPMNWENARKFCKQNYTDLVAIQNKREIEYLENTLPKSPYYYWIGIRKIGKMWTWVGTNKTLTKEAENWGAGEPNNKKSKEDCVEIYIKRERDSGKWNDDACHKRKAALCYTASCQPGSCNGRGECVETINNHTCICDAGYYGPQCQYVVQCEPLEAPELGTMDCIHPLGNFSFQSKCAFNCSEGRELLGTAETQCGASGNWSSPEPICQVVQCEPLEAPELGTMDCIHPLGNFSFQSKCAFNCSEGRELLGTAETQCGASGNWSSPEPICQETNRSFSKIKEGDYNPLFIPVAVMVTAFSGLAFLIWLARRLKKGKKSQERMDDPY
In words: Blocking activity using seletin-IgG chimeras in a Selectin L competitive binding assay. A digest of the protocol:
(§1)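 Selectin-Ig fusion protein is premixed for 30 min at room temperature with biotin-anti-human IgG (Fc) and streptavidin-alkaline phosphatase (each 1:500 in 1% BSA-PBS). The complex is preincubated 30 min with test compound (final 100, 25, 6.25, 1.56 µM; 10 mM water stock). It is then bound 45 min at 37 °C to wells coated with sLex-pentaceramide and blocked with 5% BSA. Read-out is p-nitrophenylphosphate absorbance, expressed as % binding versus controls.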

Assay [2] has as its target T2, E-selectin (Mus musculus, UniProt Q00690).
T2 sequence (Q00690 whole entry): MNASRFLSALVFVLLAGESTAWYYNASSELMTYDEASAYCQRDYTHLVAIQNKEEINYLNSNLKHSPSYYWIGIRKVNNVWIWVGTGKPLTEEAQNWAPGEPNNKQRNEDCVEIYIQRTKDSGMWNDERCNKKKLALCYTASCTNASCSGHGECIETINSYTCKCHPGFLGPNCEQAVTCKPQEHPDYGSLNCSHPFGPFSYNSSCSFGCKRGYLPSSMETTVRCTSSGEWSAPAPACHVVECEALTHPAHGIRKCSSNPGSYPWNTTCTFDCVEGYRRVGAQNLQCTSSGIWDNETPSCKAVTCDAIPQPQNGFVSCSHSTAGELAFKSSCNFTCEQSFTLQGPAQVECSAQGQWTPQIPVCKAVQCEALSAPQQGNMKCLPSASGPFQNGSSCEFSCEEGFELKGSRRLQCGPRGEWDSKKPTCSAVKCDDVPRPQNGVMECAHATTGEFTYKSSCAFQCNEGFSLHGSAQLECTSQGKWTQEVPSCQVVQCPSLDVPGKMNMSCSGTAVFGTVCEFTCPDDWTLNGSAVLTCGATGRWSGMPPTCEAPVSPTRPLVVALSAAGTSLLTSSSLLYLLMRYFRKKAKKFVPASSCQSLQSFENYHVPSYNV
In words: In vitro inhibitory activity against Selectin E-sialyl Lewis X (sLex) binding. A digest of the protocol: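 sLex-pentaceramide (100 pmol/well) dried onto wells, blocked with 5% BSA-PBS 1 h RT. E-selectin-Ig fusion premixed 30 min RT with biotin-anti-human IgG(Fc)/streptavidin-alkaline phosphatase. Compounds (water stock 10 mM; final 100, 25, 6.25, 1.56 µM) preincubated with complex 30 min RT, then added to wells 45 min at 37 °C. Read-out: p-nitrophenylphosphate in diethanolamine pH 9.8; % binding versus no-compound control, background without selectin-Ig.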

The target of assay [3] is T3, P-selectin (Mus musculus, UniProt Q01102).
T3 sequence (Q01102 whole entry): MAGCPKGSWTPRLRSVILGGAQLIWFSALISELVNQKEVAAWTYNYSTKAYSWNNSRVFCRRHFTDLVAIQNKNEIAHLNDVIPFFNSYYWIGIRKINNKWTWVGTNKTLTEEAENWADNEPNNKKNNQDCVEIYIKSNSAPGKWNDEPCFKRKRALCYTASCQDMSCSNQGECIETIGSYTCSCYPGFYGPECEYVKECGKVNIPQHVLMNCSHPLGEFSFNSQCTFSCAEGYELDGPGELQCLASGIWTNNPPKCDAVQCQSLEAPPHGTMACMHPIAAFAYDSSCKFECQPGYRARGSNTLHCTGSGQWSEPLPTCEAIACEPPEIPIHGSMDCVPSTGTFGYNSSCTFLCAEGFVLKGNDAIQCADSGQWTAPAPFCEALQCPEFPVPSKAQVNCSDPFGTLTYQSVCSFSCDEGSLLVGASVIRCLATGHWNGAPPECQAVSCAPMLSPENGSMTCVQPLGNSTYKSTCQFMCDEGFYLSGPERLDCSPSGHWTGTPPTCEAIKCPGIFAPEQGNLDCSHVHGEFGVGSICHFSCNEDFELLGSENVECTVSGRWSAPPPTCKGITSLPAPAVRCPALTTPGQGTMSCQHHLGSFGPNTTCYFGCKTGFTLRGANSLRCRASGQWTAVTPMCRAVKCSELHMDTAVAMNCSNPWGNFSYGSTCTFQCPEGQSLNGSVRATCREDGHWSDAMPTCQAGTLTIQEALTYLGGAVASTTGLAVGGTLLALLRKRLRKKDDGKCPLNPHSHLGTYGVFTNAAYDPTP
In words: Blocking activity using seletin-IgG chimeras in a Selectin P competitive binding assay. A digest of the protocol:
as §1

The target in assay [4] is T1, L-selectin. In words: Blocking activity using selectin-IgG chimeras in a Selectin L competitive binding assay. The essentials:
as §1

Assay [5] concerns the target T3, P-selectin. The experiment in a line: Blocking activity using selectin-IgG chimeras in a Selectin P competitive binding assay. A digest of the protocol:
as §1

A value given as a limit tells only on which side of the number the result lay.

As to `CCCCCCCCCCCCCCC(CCCCCCCCCCCCCC)CO[C@@H]1O[C@H](CO)[C@@H](O[C@@H]2O[C@H](CO)[C@H](O)[C@H](OS(=O)(=O)O)[C@H]2O)[C@H](O[C@@H]2O[C@@H](C)[C@@H](O)[C@@H](O)[C@@H]2O)[C@H]1O`, the IC50 (usually the concentration at which inhibition is half-maximal) in assay [1] turned out to be 30 µM; in assay [2] it was 280 µM; in assay [3], 100 µM.
Turning to `CCCCCCCCCCCCCCC(CCCCCCCCCCCCCC)C(=O)N[C@H](CO[C@@H]1O[C@@H](C)[C@@H](O)[C@H](O)[C@@H]1O)C(=O)N[C@H](CCC(=O)O)C(=O)NC`, the figures for the IC50 in assay [4], in assay [2] and in assay [5] were 39 µM, over 1000 µM and 1.9 µM, respectively.
For `CCCCCCCCCCCCCCC(CCCCCCCCCCCCCC)C(=O)N[C@@H](CO[C@@H]1O[C@@H](C)[C@@H](O)[C@H](O)[C@@H]1O)C(=O)N[C@@H](CCC(=O)O)C(=O)NC`, the IC50 in assay [1] is 18 µM; in assay [2], over 1000 µM; in assay [3] it was 2.1 µM.
On the same counts, the results for `CCCCCCCCCCCCCCC(CCCCCCCCCCCCCC)C(=O)N[C@@H](CO[C@@H]1O[C@@H](C)[C@@H](O)[C@H](O)[C@@H]1O)C(=O)N[C@H](CCC(=O)O)C(=O)NC` are 9.4 µM, 5.5 µM and 0.7 µM.
In the case of `CC(=O)N[C@H]1[C@H]([C@H](O)[C@H](O)CO)O[C@@](O[C@H]2[C@@H](O)[C@@H](CO)O[C@@H](O[C@@H]([C@H](O[C@@H]3O[C@@H](C)[C@@H](O)[C@@H](O)[C@@H]3O)[C@H](C=O)NC(C)=O)[C@H](O)CO)[C@@H]2O)(C(=O)O)C[C@@H]1O` [SIALYL LEWIS X], the figures for the concentration for half-maximal inhibition (IC50) in assay [1], in assay [2] and in assay [3] were over 1000 µM, 600 µM and over 1000 µM, respectively.
As to `CCCCCCCCCCCCCCC(CCCCCCCCCCCCCC)C(=O)N[C@H](CO[C@@H]1O[C@@H](C)[C@@H](O)[C@H](O)[C@@H]1O)C(=O)N[C@@H](CCC(=O)O)C(=O)NC`, the IC50 in assay [1] was determined as 6 µM; in assay [2], 13 µM; in assay [3] it was 0.5 µM.
